The target of series [1] is T1, GABA-A receptor; alpha-3/beta-3/gamma-2 (Homo sapiens, UniProt P18507+P28472+P34903).
T1 sequence (P18507 whole entry): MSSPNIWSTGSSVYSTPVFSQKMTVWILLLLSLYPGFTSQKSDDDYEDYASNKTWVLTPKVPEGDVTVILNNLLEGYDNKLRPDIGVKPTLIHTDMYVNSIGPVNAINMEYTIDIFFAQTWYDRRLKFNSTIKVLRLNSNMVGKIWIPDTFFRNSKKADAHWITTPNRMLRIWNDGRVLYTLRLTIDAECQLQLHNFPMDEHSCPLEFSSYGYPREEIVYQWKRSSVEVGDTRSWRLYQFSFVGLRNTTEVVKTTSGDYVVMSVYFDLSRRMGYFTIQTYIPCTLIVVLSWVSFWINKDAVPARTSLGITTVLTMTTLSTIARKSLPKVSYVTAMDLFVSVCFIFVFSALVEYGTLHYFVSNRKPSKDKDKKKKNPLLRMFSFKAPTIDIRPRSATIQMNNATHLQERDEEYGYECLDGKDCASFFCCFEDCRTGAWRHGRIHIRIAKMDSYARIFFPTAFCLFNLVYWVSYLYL
T1 sequence (P28472 whole entry): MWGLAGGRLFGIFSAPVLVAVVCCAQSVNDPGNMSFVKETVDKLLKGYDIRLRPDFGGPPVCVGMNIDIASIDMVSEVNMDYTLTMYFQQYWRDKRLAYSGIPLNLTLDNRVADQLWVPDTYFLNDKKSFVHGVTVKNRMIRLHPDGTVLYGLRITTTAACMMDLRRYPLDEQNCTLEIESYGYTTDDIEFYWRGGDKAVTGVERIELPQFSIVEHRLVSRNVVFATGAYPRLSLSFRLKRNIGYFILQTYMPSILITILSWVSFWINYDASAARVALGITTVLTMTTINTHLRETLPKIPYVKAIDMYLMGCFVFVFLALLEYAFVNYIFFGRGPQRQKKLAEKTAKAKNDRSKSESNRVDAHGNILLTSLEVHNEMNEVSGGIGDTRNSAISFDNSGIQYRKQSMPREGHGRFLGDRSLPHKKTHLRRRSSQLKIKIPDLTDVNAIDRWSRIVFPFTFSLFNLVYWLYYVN
T1 sequence (P34903 whole entry): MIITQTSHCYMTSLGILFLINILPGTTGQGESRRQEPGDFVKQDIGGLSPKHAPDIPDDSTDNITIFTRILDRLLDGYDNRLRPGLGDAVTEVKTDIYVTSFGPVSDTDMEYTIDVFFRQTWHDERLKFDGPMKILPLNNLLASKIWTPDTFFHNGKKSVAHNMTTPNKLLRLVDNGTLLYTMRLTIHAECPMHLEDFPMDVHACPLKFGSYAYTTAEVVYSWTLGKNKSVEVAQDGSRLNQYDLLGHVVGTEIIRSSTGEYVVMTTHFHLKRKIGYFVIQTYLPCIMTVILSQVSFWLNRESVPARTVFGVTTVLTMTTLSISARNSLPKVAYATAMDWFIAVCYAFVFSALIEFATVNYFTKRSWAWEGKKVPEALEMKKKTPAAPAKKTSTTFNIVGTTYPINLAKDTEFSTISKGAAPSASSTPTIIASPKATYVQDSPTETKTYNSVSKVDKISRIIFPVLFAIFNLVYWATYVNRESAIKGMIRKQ
The series is described as follows: Displacement of [3H]Ro 15-1788 from human GABA-Aalpha3 receptor plus beta-3-gamma-2 expressed in mouse L(tk-) cells. In kind it is cell-based. The essentials: (§1)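 Competition binding against [³H]Ro15-1788 used at twice its Kd, with human GABA-A αxβ3γ2 receptors (α1 or α3) stably expressed in mouse LTK fibroblasts. Ki was calculated by Cheng-Prusoff from the inhibition curves. Values are means of three determinations.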

The target of series [2] is T2, GABA-A receptor; alpha-1/beta-3/gamma-2 (Homo sapiens) (UniProt P14867+P18507+P28472). The series is described as follows: Efficacy against GABA-Aalpha1 receptor plus beta3gamma2 expressed in mouse L(tk-) cells relative to chlorodiazepoxide by chlorine flux assay. Type of series: functional, cell-based. The essentials:
(§2)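 Human GABA-A αxβ3γ2 receptors (α1 or α3) stably expressed in mouse LTK fibroblasts. ³⁶Cl⁻ flux assay with drug at 1000× Ki and GABA at EC20. Efficacy expressed relative to the maximal response of the full agonist chlordiazepoxide. Means of at least 7 determinations.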

Series [3] concerns the target T3, GABA-A receptor; alpha-1/beta-3/gamma-2 (Homo sapiens, UniProt P14867+P18507+P28472).
T3 sequence (P14867 whole entry): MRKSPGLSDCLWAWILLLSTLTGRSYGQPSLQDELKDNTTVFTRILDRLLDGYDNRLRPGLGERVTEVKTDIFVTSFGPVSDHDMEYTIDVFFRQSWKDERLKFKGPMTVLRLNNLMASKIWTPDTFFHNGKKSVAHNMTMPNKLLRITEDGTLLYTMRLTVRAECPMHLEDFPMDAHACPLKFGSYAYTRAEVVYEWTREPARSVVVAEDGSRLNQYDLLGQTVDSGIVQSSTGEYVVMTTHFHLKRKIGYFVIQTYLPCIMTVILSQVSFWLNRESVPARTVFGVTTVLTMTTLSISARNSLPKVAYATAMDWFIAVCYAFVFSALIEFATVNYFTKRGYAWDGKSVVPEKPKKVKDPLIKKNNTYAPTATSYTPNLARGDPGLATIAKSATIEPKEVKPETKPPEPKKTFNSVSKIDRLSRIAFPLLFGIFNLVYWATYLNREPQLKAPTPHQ
T3 sequence (P18507 whole entry): T1 sequence (P18507 whole entry)
T3 sequence (P28472 whole entry): T1 sequence (P28472 whole entry)
The series is described as follows: Displacement of [3H]Ro 15-1788 from human GABA-Aalpha1 receptor plus beta-3-gamma-2 expressed in mouse L(tk-) cells. In kind it is cell-based. Summed up: as §1

In series [4] the target is GABA-A receptor; alpha-3/beta-3/gamma-2 (Homo sapiens) (UniProt P18507+P28472+P34903). The series is described as follows: Efficacy against GABA-Aalpha3 receptor plus beta-3-gamma-2 expressed in mouse L(tk-) cells relative to chlorodiazepoxide by chlorine flux assay. In kind it is functional, cell-based. The essentials: as §2
A short description of series [5]: Dissociation constant, pKa of the compound. Type of series: physicochemical. The essentials:
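pKa determined from changes in the UV chromophore during a pH titration.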

The nature of series [6]: Distribution coefficient, log D at pH 7.4. The conditions noted are these: octanol/water. In kind it is physicochemical. Summed up:
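Shake-flask partitioning between octanol and pH 7.4 aqueous buffer, shaken 20 min. logD7.4 is taken as the ratio of concentrations in octanol and in buffer.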

Series [7] concerns the target T2, GABA-A receptor; alpha-1/beta-3/gamma-2 (Homo sapiens). The series is described as follows: Efficacy against GABA-Aalpha1 receptor plus beta-3-gamma-2 expressed in mouse L(tk-) cells relative to chlorodiazepoxide by electrophysiology method. In kind it is functional, cell-based. The essentials: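 Human GABA-A α1β3γ2 receptors stably expressed in mouse LTK fibroblasts. Electrophysiology measured maximum modulation of the GABA EC20 response, expressed relative to the maximal response of the full agonist chlordiazepoxide. Means of at least 5 determinations.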

Structures are written as SMILES.

From ChEMBL document CHEMBL1139669, “8-Fluoroimidazo[1,2-a]pyridine: synthesis, physicochemical properties and evaluation as a bioisosteric replacement for imidazo[1,2-a]pyrimidine in an allosteric modulator ligand of the GABA A receptor” (Bioorg Med Chem Lett, 2006) come the findings set out here.

Consider `CC(C)(O)c1ccn2c(-c3ccc(F)c(-c4ccccc4C#N)c3)cnc2c1`, for which the Ki in series [1] amounted to 5.16 nM; in series [3] it was 4.35 nM. The values for the Efficacy in series [2] and in series [4] were 35% and 61%, respectively.
`CC(C)(O)c1ccn2ccnc2n1`: the pKa in series [5] worked out at 5.4. The compound also yielded a logD in series [6] of 0.1.
The compound `c1cnc2nccn2c1` displayed a pKa in series [5] of 4.9. Moreover, the logD in series [6] is -0.2.
In series [5], `CC(C)(O)c1ccn2ccnc2c1F` registered a pKa of 5.4. This compound also gave a logD in series [6] of 1.1.
In series [5], `Fc1cccn2ccnc12` had a pKa of 4.9. For the same compound, the logD in series [6] worked out at 0.9.
On to `CC(C)(O)c1ccn2c(-c3ccc(F)c(-c4ccccc4C#N)c3)cnc2c1F`, for which the Ki was 0.32 nM in series [1] and 0.2 nM in series [3]. For the same compound, the Efficacy in series [7] is 34%; in series [4], 104%.
The compound `CC(C)(O)c1ccn2ccnc2c1` registered a pKa in series [5] of 7.2. This compound showed a logD in series [6] of 0.6.
For the compound `CC(C)(O)c1ccn2c(-c3ccc(F)c(-c4ccccc4C#N)c3)cnc2n1`, the figures for the Ki in series [1] and in series [3] were 0.47 nM and 0.71 nM, respectively. Further, the Efficacy is 60% in series [7] and 79% in series [4].
In series [5], `c1ccn2ccnc2c1` had a pKa of 6.9. In addition, the logD in series [6] amounted to 0.8.
